Only some compounds are listed: those with a hit (about 5% of all), similar ones and a draw of the others.
Beta cell apopt = blocks beta cell apoptosis. INS-1E cytokine-induced death, ATP luminescence, 48 h; percent of positive-control rescue, neutral wells zero. protection from apoptosis, % (concentration not given with the values). actives 0.8% (n = 300,000). AID 435005;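 active = Every replicate reaches about 75%, or at least half do and their mean reaches it too, limit read from the data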;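 also: higher means more ATP so stronger rescue from cytokine killing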
Mdm2-MdmX inh = disrupts the human Mdm2-MdmX interaction. O15151+Q00987. SaOS-2 split-luciferase Mdm2/MdmX complementation, luminescence. inhibition, % at 8 µM. actives 3% (n = 330,000). AID 485346;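 active = inhibition of at least 50% at 8 µM in the primary screen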
Target sequence (O15151 whole entry, looked up): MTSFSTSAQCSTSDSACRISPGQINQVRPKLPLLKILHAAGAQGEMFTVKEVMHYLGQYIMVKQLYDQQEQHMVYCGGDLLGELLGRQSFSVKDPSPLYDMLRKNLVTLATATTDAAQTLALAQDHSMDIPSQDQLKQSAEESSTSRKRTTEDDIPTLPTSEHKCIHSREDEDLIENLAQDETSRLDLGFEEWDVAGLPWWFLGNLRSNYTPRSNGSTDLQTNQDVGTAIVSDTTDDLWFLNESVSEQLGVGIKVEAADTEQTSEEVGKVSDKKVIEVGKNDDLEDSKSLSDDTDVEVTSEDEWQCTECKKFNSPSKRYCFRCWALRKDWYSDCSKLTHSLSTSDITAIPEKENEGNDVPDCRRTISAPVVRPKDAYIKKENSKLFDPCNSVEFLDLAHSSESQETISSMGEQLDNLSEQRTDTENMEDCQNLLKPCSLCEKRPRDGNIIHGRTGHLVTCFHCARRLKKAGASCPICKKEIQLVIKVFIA
Target sequence (Q00987 whole entry, looked up): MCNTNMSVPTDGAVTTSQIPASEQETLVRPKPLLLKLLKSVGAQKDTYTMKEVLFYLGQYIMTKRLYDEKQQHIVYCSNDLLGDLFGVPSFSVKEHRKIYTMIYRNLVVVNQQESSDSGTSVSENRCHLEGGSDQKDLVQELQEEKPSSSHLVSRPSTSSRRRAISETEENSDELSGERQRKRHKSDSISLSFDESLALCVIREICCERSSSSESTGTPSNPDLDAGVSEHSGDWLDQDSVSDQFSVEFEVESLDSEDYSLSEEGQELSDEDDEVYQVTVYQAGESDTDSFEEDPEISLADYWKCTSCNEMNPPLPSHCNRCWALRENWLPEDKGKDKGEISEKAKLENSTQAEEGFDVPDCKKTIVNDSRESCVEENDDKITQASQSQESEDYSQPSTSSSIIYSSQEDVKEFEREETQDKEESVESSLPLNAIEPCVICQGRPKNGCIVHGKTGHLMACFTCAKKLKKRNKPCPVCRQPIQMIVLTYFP
CSC inhib = cancer stem cell inhibition. cancer stem cell-like cells viability, luminescence. inhibition, % at 7.5 µM. actives 1.1% (n = 300,000). AID 2717; in the data active = inhibition above about 75%; tested in HMLE shEcad cells
UPR XBP1 act = adaptive UPR (XBP1) activation | CHO-XBP1 luciferase reporter, IRE1-XBP1 UPR activation, luminescence; percent of tunicamycin response, DMSO as zero | activation, % at 20 µM | actives 0.33% (n = 330,000);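 active = versus positive control, 20 µM dose yields 30% or more activation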
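Material – CHO cell line with stable XBP1 luciferase reporter · Buffer or medium – F12 plus 10% FBS · Compound – single point, 20 µM final compound, 1% DMSO · Schedule – 16-18 h cell attachment at 37 °C, then 6 h compound exposure · Signal – Steady-Glo luminescence read · Benchmarks – high control tunicamycin 10 µg/mL final, low control DMSO vehicle only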
CHOP UPR activ = apoptotic UPR (CHOP) activation | CHO-CHOP luciferase reporter, luminescence; percent of tunicamycin response over DMSO baseline | activation, % at 10 µM | actives 0.34% (n = 330,000);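 active = at 10 µM dose, activation of 40% or more, normalized to positive control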
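System: CHO-CHOP luciferase reporter cell line; amount: 500 cells/well; buffer or medium: F12 medium containing 10% fetal bovine serum; incubation: 6 h compound exposure at 37 °C after overnight seeding; measured by: luciferase luminescence after 10 min with Steady-Glo reagent; evaluation: % reporter activation, DMSO baseline versus tunicamycin full activation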
T cruzi repl = T. cruzi replication inhibition; actives 1.4% (n = 300,000); inhibition, % (test concentration not listed); T. cruzi beta-gal in NIH3T3, luminescence, 90 h;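 active = mean inhibition across valid replicates above about 55%, limit read from the data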;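 also: signal also drops with host cell toxicity which is not excluded here; higher percent means less beta-gal luminescence so fewer parasites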
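Assay system: NIH/3T3 fibroblasts plus reporter T. cruzi. Amount: NIH/3T3 cells, 5,000 per well. Buffer or medium: DMEM, 2% fetal bovine serum. Doses: compound pinned at 50 nL/well, DMSO. Schedule: ≥90 h infection period, 3 h prior cell attachment. Signal: luminescent β-galactosidase signal after 60 min lysis. Read-out: parasite load inhibition, %.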
Mdm2 MdmX conf = human Mdm2/MdmX binding inhibition, confirmed; shares compounds with Mdm2-MdmX inh; luminescent assay; inhibition, % at 8 µM; actives 55% (n = 10,000); in the data active = inhibition above about 40%
Full FLuc ctr = inhibits full-length luciferase, flagging false Mdm2/MdmX hits; shares compounds with Mdm2-MdmX inh; SaOS-2 full-length luciferase counterscreen, luminescence; inhibition, % at 8 µM; actives 77% (n = 6,200); AID 504607;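 active = mean inhibition at 8 µM reaching about 37%, which flags the compound as non-specific, limit read from the data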;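 also: p53-null SaOS-2 cells with luciferase driven by a doxycycline-inducible promoter; compound on cells about two nights before reading with doxycycline added after day one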
A number is an active result; – = inactive; ? = inconclusive; · = not tested or not shown.

SMILES	Beta cell apopt	Mdm2-MdmX inh	CSC inhib	UPR XBP1 act	CHOP UPR activ	T cruzi repl	Mdm2 MdmX conf	Full FLuc ctr
Cc1ccc(NC(=O)CSc2nnc(-c3cccnc3)n2-c2ccc(C)cc2)cc1	–	–	–	–	–	–	·	·
Cc1ccc(S(=O)(=O)n2nc(-n3c(C)ccc3C)c3c(F)cccc32)c2ccccc12	–	50	–	–	–	–	–	·
CCOc1ccc(S(=O)(=O)NCCC(=O)NCCOc2ccccc2)cc1	–	–	·	–	–	–	·	·
CC(=O)c1c(C)[nH]c(C(=O)CSc2nnc(-c3ccccc3)n2Cc2ccc3c(c2)OCO3)c1C	–	77	–	–	–	–	–	·
O=C(Nc1ccc(Cl)cc1)Nc1nnc(CSCc2ccccc2)s1	–	57.6	–	–	–	–	–	·
COc1ccccc1Nc1nc(NCc2ccco2)c2ccccc2n1	–	–	–	–	–	–	·	·
O=C(Nc1ccc(S(=O)(=O)N2CCOCC2)cc1)c1cc(-c2cc(Cl)ccc2O)n[nH]1	–	87	94	–	–	–	79	39
Cn1cncc1C#Cc1c(C=O)n(C)c2ccccc12	–	–	–	–	–	·	·	·
COc1ccccc1CNC(=O)CCNS(=O)(=O)c1cc(Br)cnc1N	–	–	–	–	–	–	·	·
CC(C)c1cc(C(F)(F)F)n2nc(C(=O)Nc3ccc4c(c3)OCO4)cc2n1	–	–	–	–	–	–	·	·
Cc1ccc(C)c(C(=O)O/N=C(\N)c2ccc(Br)cc2)c1	–	57	–	–	–	–	54	104
O=C(NC1CCCCCC1)C1CCC(CNS(=O)(=O)c2ccc(Br)s2)CC1 (stereo not drawn)	–	51	–	–	–	–	–	·
FC(F)(F)c1cccc(-c2nc3nc(Cl)c(Cl)nc3[nH]2)c1	99.1	80.1	75.6	–	–	–	74.8	69.4
CCCn1c(N)c(C(=O)CSc2nc3ccccc3s2)c(=O)[nH]c1=O	–	82	–	–	–	–	79	49
COc1cc(-c2nnc(SCC(=O)N(Cc3ccccc3)C(C)(C)C)o2)cc(OC)c1OC	–	51	–	–	–	–	42	91
Cc1c(C(=O)Nc2cccc(Cl)c2)oc2ccc(S(=O)(=O)N3CCC4(CC3)OCCO4)cc12	–	60.5	–	–	–	–	67.0	–
Cc1ccc(-n2c(C)c([N+](=O)[O-])c3ccc(O)cc32)cc1	–	–	–	–	–	–	64.6	–
Cc1cccnc1NC(=O)c1cc2c(=O)oc3ccccc3c2s1	–	–	–	–	–	–	·	·
COc1cc2nc(SCC(=O)c3ccc(Br)cc3)n3nc(C)nc3c2cc1OC	–	65.2	–	–	–	–	–	·
C/C(CC1CC(C)OC1=O)=N\NC(N)=S (stereo not drawn)	–	–	–	–	–	–	·	·
Cc1ccc(-n2c(SCC(=O)N3CCCCC3)nc(O)c(Cc3ccccc3)c2=O)cc1	–	–	–	–	–	–	·	·
O=C(COc1ccc([N+](=O)[O-])cc1)Nc1nc(-c2ccccn2)cs1	·	76	–	–	–	61	81	–
C/C(=N\NC(=O)c1cccnc1)c1ccccc1	–	–	–	–	–	–	·	·
O=C(CN(c1cccc(C(F)(F)F)c1)S(=O)(=O)c1ccc(Cl)c([N+](=O)[O-])c1)NCc1ccccc1	–	82	85	–	–	–	40	59
CN(C)c1ccc(C=Nc2cnn(C)c2C(N)=O)cc1	–	52	–	–	–	·	–	·
SMILES	Beta cell apopt	Mdm2-MdmX inh	CSC inhib	UPR XBP1 act	CHOP UPR activ	T cruzi repl	Mdm2 MdmX conf	Full FLuc ctr
Cc1ccc(CNC(=O)c2ccc(N3CCC4(CC3)CC(c3ccccc3)=NO4)c(NC(=O)c3ccccc3)c2)cc1	–	–	–	–	–	–	·	·
CCCCCCc1cc2cc(/C(N)=N/NC(=O)c3ccncc3)c(=O)oc2cc1O	–	65	–	–	–	·	–	·
CN(C)/C=C/c1oc2ccc(O)cc2c1[N+](=O)[O-]	–	–	–	–	–	–	·	·
CC(C)(C)c1cc(C(c2cccnc2)N2CCN(CCO)CC2)cc(C(C)(C)C)c1O (stereo not drawn)	–	100.3	195.5	–	–	60.6	75.7	58.4
CC(C)Cn1c(=O)c(C(=O)Nc2ccccc2S(N)(=O)=O)c(O)c2ccccc21	–	63.5	–	–	–	–	60.3	–
Cc1ccc2[nH]c(=O)c(CN(Cc3ccccc3)Cc3nnnn3C3CCCC3)cc2c1	–	–	–	–	–	–	·	·
Cc1ccc(C)c(NC(=O)C(Sc2nc3ccccc3c(=O)n2CC(C)C)c2ccccc2)c1 (stereo not drawn)	–	83.5	–	–	–	–	63.0	82.7
COC(=O)C(Cc1cnc(Cl)s1)(C(=O)OC)c1ccc(C(F)(F)F)cc1[N+](=O)[O-]	–	–	–	–	–	–	·	·
COc1cccc2sc(N3CCN(C(=O)c4ccc([N+](=O)[O-])o4)CC3)nc12	–	–	–	–	–	–	·	·
Nc1ccc(Cc2nc3cc4ccccc4cc3[nH]2)cc1	–	69	–	–	–	–	–	70
COCC(=O)N/N=C\c1cccc(OC)c1OC/C=C/c1ccccc1	–	54.9	–	–	–	–	–	·
CN1CCN(C(=O)N2CCNC2=O)CC1	–	–	–	–	–	–	·	·
COC(=O)C1CN(C(=O)COc2ccc(Cl)cc2C)c2ccccc2O1 (stereo not drawn)	–	–	–	–	–	–	·	·
CCCCCCc1cc2cc(C(=O)OCC)c(=O)oc2cc1O	–	64	–	–	–	–	–	·
Cc1cc(C)c2nc(C)cc(N/N=C/c3ccc(O)cc3)c2c1	·	98.2	102.5	–	–	64.4	100.2	50.2
NS(=O)(=O)c1ccc(NN=C2CCN(Cc3ccccc3)CC2)c([N+](=O)[O-])c1	–	–	–	–	–	–	·	·
COc1ccc(N2CCN(CCCn3c(=S)[nH]c4ccccc4c3=O)CC2)cc1	–	86	–	–	–	?	67	47
COc1ccc(Cl)cc1C(=O)NCCN(C)C	–	–	–	–	–	–	·	·
COc1ccccc1-n1cc([C@@H]2C[C@H]3CN(c4ccccc4)C(=O)[C@]34CCCN24)cn1	–	76.6	–	–	–	–	–	·
CCC(=O)c1c(NC(C)C)cc(C)oc1=O	–	–	–	–	–	–	·	·
Cc1ccc(O)c(Nc2ncnc3ccc([N+](=O)[O-])cc23)c1	–	–	–	–	–	–	·	·

Screens: PubChem, several laboratories
